The data set can be described thus: Toxicity liver stage against HepG2, at 10uM. In kind it is cell-based. Also noted: test concentration 10 uM, cell line HepG2-A16-CD81EGFP. The settings on record: human, HepG2-A16-CD81EGFP cells; read-out: INHIBITION
The method, boiled down:
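Uninfected HepG2-A16-CD81EGFP cells, 3 × 10^3 per well, 1536-well, plated on prespotted compound at 10 μM final, parasite-free screening media added to match infected plates; puromycin 10 μM positive, DMSO 0.5% negative; run in parallel with 48 h PbLuc assay at 37 °C, 5% CO2; viability by CellTiter-Glo luminescence, normalized to controls.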
With `O=C(CN1CCCC1)Nc1c2c(cc3c1CCC3)CCC2`, the cytotoxicity at 10 µM was -2.1%.
For `O=C1NCCCCC1Sc1nnc(C2CC2)n1C1CC1` (stereo unspecified) the value was -6%.
Regarding `O=C1C[C@@H]2CCN(Cc3ccccc3)C[C@@H]2CCN1C1CCCCC1`, the cytotoxicity at 10 µM is 5.17%.
Regarding `CCN(CC)S(=O)(=O)c1ccc2c(c1)N(Cc1cccnc1)C(=O)CS2`, the cytotoxicity at 10 µM came out at 1.82%.
For the compound `CN(C)c1no[n+]([O-])c1-c1ccccc1`, the cytotoxicity at 10 µM came to 15.8%.
In the case of `Cc1c(C2SCC(=O)Nc3c2cnn3C(C)(C)C)cnn1C` (stereo unspecified), the cytotoxicity at 10 µM is -1.21%.
For `O=C(NC1(c2nc(C3CC3)no2)CCCCC1)c1ccncc1`, the cytotoxicity at 10 µM was -7.12%.
For `Cc1nc(N2CCCC2)nc(C)c1NS(=O)(=O)c1ccccc1F`, the cytotoxicity at 10 µM was -3.92%.
Regarding `CCn1nnc2c1CCN(S(C)(=O)=O)C2COCc1ccccc1` (stereo unspecified), the cytotoxicity at 10 µM was 0.196%.
Then `CC(C)CC(=O)N1CCCn2cnc(CNS(C)(=O)=O)c2C1`, with -1.22%; and `CC(=O)N1CCN(C(=O)NC(C)C)CC2(CC(=O)N(C)C2)C1` (stereo unspecified), with -4.13%; and `O=C(Cc1csc(-c2ccccc2)n1)N[C@@H](C(=O)O)c1ccccc1`, with 6.56%.
In the case of `COCC1CN(S(C)(=O)=O)Cc2ncn(CC3CC3)c21` (stereo unspecified), the cytotoxicity at 10 µM was 1.68%.
Turning to `CS(=O)(=O)NCc1n[nH]c2c1CCN(C(=O)c1ccsc1)C2`, the cytotoxicity at 10 µM is 4.01%.
Then `CC(C)NC(=O)N1CC[C@@H]2CN(Cc3cccc(Cl)c3)S(=O)(=O)[C@@H]2CC1`, with 4.71%; and `CC(C)NC(=O)c1nnc2ccc(N3CCOCC3)cc2n1`, with 1.86%; and `CCCc1nc(N2CCSCC2)c2c(n1)c(C)nn2CC`, with 8.05%.
On to `CCN(CC)Cc1nnc2sc(C(C)Oc3ccccc3)nn12` (stereo unspecified), for which the cytotoxicity at 10 µM is 8.35%.
`CC(=O)NCC(=O)N1CCOCC(Cc2ccc3c(ccn3C)c2)C1` (stereo unspecified): the cytotoxicity at 10 µM stood at 1.89%.
Then `Cc1ncsc1C(=O)NCc1ccc(-c2n[nH]cc2C(=O)N(C)C)cc1`, with 0.522%.
Regarding `CN(C)S(=O)(=O)N1CC(c2ccnc(Nc3ccccn3)n2)C1`, the cytotoxicity at 10 µM worked out at 8.84%.
As to `CN1CCC(c2cncc(C(=O)NCc3ccc(F)cc3)n2)CC1`, the cytotoxicity at 10 µM was -8.11%.
Then `CNc1cc(C2CN(Cc3coc(C)n3)CCO2)nc(C)n1` (stereo unspecified), with -11.1%; and `O=C(N[C@@H]1CCC[C@@H](N2CCOCC2)[C@@H]1O)c1cc2ccccc2[nH]1`, with -26.9%.
In the case of `CC(C)(C)CC(=O)N1CCC(c2nn(CCN)c3nccnc23)C1` (stereo unspecified), the cytotoxicity at 10 µM was -20.9%.
For the compound `O=C(NCC1CC1)c1cc(C2CC2)nc2onc(C3CCCNC3)c12` (stereo unspecified), the cytotoxicity at 10 µM was found to be 4.98%.
Then `Cc1cnn(CC(C)NCc2cccnc2)c1` (stereo unspecified), with -3.3%.
Take `CN(C)C(=O)c1cccc(NC(=O)Cc2cc(F)ccc2F)n1`: the cytotoxicity at 10 µM was -2.64%.
As for `CCCN(CCC)C(=O)c1sc(C)nc1C`, the cytotoxicity at 10 µM was 3.05%.
As to `CCC(CC)c1cc(C(=O)N2CCN(CC(N)=O)CC2)on1`, the cytotoxicity at 10 µM is -4.97%.
Regarding `Cc1nc(C(C)(C)NCc2nnc(C(C)C)o2)sc1C`, the cytotoxicity at 10 µM is 6.35%.
With `CCOC(C)c1nc(CNc2cccc(Cl)c2OC)cs1` (stereo unspecified), the cytotoxicity at 10 µM stood at 6.16%.
For `NC(=O)CN(CC(=O)NCc1cccc(Cl)c1)C1CCCC1` the value was -0.979%.
As to `O=C(CS(=O)(=O)c1cccc[n+]1[O-])NC1CCCc2ccccc21` (stereo unspecified), the cytotoxicity at 10 µM is -3.46%.
Then `CCc1nnc2n1CCN(C(=O)CCOc1cc(C)ccc1C)C2`, with -11.3%.
As for `CN(Cc1noc(C(C)(C)C)n1)Cc1ccccc1N1CCCC1`, the cytotoxicity at 10 µM was -1.78%.
Then `CN(CCN1CCOCC1)C(=O)CCc1ccc(C(F)(F)F)cc1`, with -1.3%; and `CNc1cc(N2CCCC2CNCc2cccnc2)ncn1` (stereo unspecified), with -11.5%; and `O=S(=O)(CCO)Cc1ccc(OCC(F)(F)F)cc1`, with 2.23%.
Then `CN(c1ncnc2c1CCC2)C1CCCN(c2cccnn2)C1` (stereo unspecified), with 1.72%; and `CC(=O)N(CCc1ccccc1)CC(=O)NC1(C#N)CC1`, with 1.09%; and `CS(=O)(=O)c1nccn1Cc1ccc(Cl)cc1`, with -10.4%.
Regarding `CC(C)CN(CC(O)c1ccc(F)cc1)C(=O)c1csnn1` (stereo unspecified), the cytotoxicity at 10 µM came to 2.83%.
With `C[S+]([O-])CCNC(=O)Nc1cc(F)ccc1-n1cccn1` (stereo unspecified), the cytotoxicity at 10 µM was -20.9%.
For the compound `O=C(CCc1ccsc1)Nc1cnccc1O`, the cytotoxicity at 10 µM worked out at 9.56%.
Then `COc1cccc(CN(C)Cc2cccc(C#N)c2)c1OC`, with -7.82%; and `O=S(=O)(CCNCc1ccc2c(c1)CCO2)N1CCOCC1`, with -9.61%.
For the compound `Cn1c(CNc2c(F)cccc2-n2cccn2)cc(=O)n(C)c1=O`, the cytotoxicity at 10 µM is -7.79%.
Then `CN(CCN1CCOCC1)C(=O)CCc1cccc(Cl)c1`, with -6.57%; and `CCc1ccc(C(=O)N2CCC(c3nncn3CC)CC2)cc1`, with -2.95%; and `c1cc(C2CCCN2Cc2nnnn2C2CC2)cs1` (stereo unspecified), with -8.86%.
For `Cc1nc(CN2CCO[C@@H]3CNCC[C@@H]3C2)cs1` the value was 4.47%.
Then `Cc1ccc(C(=O)N2CCn3c(COCC4CC4)cnc3C2C)s1` (stereo unspecified), with 5.14%; and `O=C1NCCCC12CCN(S(=O)(=O)N1CCOCC1)C2` (stereo unspecified), with -1.16%.
Turning to `Cc1nc(O)cc(C2CCN(C(=O)C(C)Cn3nc(C)nc3C)CC2)n1` (stereo unspecified), the cytotoxicity at 10 µM was -1.89%.
For `Cc1ccc(N2CCC(C(O)Cc3ccccc3)CC2)nn1` (stereo unspecified) the value was -3.43%; for `COCc1noc(Cn2ncn3cccc3c2=O)n1`, -5.56%.
Then `O=C(CN1CCC2(CCCN(CCO)C2=O)C1)NCCc1ccccc1` (stereo unspecified), with 0.174%.
For `CN(CCCO)c1nc(-c2ccc(C(N)=O)cc2)nc2c1CCNC2` the value was -2.86%.
In the case of `CCOC(=O)C1CCCN(Cc2c[nH]nc2-c2cc3ccccc3o2)C1` (stereo unspecified), the cytotoxicity at 10 µM was 3.16%.
For the compound `CC1(C)CN(CC(=O)NCc2ccccc2F)C[C@]1(C)O`, the cytotoxicity at 10 µM is -1.84%.
For `CC1(C)CC(N2CCN(C3CCCC3)C(CCO)C2)CC(C)(C)C1` (stereo unspecified) the value was -7.19%; for `CSCc1noc(CN(C)C(C)c2nc(C)sc2C)n1` (stereo unspecified), 8.2%; for `CC(Cc1cccnc1)Nc1ncnc2cccc(F)c12` (stereo unspecified), 26.3%.
For `CC(C)=CCn1ncc(N2CCCCC2)cc1=O` the value was -9.48%; for `O=C(CCc1cc(O)no1)N1CCC(Cc2ccc(F)cc2)CC1`, -0.505%; for `Cn1ncc(C2CC(=O)NCc3nc4sccn4c32)c1C1CC1` (stereo unspecified), -5.01%.
`CN1CCC(Cc2noc(-c3cn(Cc4ccc(F)cc4)nn3)n2)CC1`: the cytotoxicity at 10 µM is -4.18%.
For `Cc1cc(CC(=O)N2CCN(CC3CC3)[C@@H]3CS(=O)(=O)C[C@@H]32)ccc1F` the value was 5.17%; for `CC(C)C1CN(c2ncc(F)cn2)CCC(=O)N1Cc1ccc(F)cc1` (stereo unspecified), 16.9%; for `COCC1CCN(C(=O)c2cccc(S(=O)(=O)NCC3(C)COC3)c2)C1` (stereo unspecified), 3.82%.
As for `Cc1nccnc1N1CC[C@@H](NC(=O)c2cnccn2)[C@H](O)C1`, the cytotoxicity at 10 µM is -11.3%.
For `CCOc1cc(C)nc(N2CCN(C(=O)c3cnc[nH]3)CC2)n1` the value was -11.8%; for `CC(C)c1ccc(CCC(=O)N2CCOCC2c2ncon2)cc1` (stereo unspecified), -4.56%.
With `Cc1ncsc1C(=O)N(Cc1ccccn1)C1CC1`, the cytotoxicity at 10 µM is -11.2%.
As to `Cc1ccc2oc(C(=O)N3CCCC(n4nc(C)nc4C)C3)cc2n1` (stereo unspecified), the cytotoxicity at 10 µM is -7.39%.
For `Cc1nnc2n1CCN(C(C(=O)NC1CC1)c1ccc(F)cc1)C2` (stereo unspecified), the cytotoxicity at 10 µM is -6.6%.
For `CCN(CC)C(=O)Cn1ccc2cc(NC(=O)C3CCCCC3)ccc21` the value was -5.04%.
For `CCc1nc(CN2CCN(C(=O)C3(C#N)CCCC3)CC2)cs1` the value was 0.38%; for `CCN1CCN(C2CCN(CC(=O)NCC(F)(F)F)CC2)C1=O`, -2.99%.
Then `O=C(Nc1ccc(F)cc1)N1CCN(Cc2noc(C3CC3)n2)CC1`, with -18.1%; and `Cc1cc(CN2CCN(C(=O)NCc3nc(C)cs3)CC2)on1`, with -5.01%; and `COCCN1CC(C(=O)NCc2ccnc(-n3cccn3)c2)CC1=O` (stereo unspecified), with -5.07%.
On to `O=C1CC(N(C(=O)c2ccc3c(c2)CCC3)C2CC2)C(=O)N1` (stereo unspecified), for which the cytotoxicity at 10 µM is -1.99%.
In the case of `c1ccc(-c2nc(CN3CCOC(Cn4cccn4)C3)no2)cc1` (stereo unspecified), the cytotoxicity at 10 µM came to 10.1%.
Turning to `COCCc1noc(CNC2CCc3nc(C(C)C)nn3C2)n1` (stereo unspecified), the cytotoxicity at 10 µM amounted to 4.28%.
For `O=C([C@H]1CC[C@@H]2[C@@H](CCN2C2CCCC2)O1)N1CCOCC1` the value was 11.5%.
Then `CO[C@H]1CC[C@H]2[C@H]1OCCN2CCOCc1ccccc1`, with -114%; and `Cc1cccc(CN2CCc3cc(C(=O)O)c(N(C)C)nc3CC2)n1`, with 3.68%; and `CN(C)CCN1CCN(Cc2ccco2)Cc2cccnc21`, with 1.73%.
With `O=C1CC2(CCN(Cc3ccccn3)C2)CN1c1cncnc1` (stereo unspecified), the cytotoxicity at 10 µM turned out to be 2.26%.
`O=C1COC2(CCN(C(=O)C3CC=CC3)CC2)CN1Cc1cccnc1`: the cytotoxicity at 10 µM was 3.27%.
Then `Cc1nc(CN2CC[C@H](OCC3CC3)[C@@H]2Cc2cccnc2)cs1`, with 0.15%; and `COCCNC(=O)[C@H]1CN(Cc2nccs2)C[C@H]2OCC[C@@H]12`, with -11.6%; and `Cc1ccc(CN2C[C@@H]3COC[C@@H](CC(=O)N4CCOCC4)[C@@H]3C2)s1`, with -2.04%.
On to `CCC12CN3CC(C)(CN(C1)C3c1[nH]c(=O)[nH]c(=O)c1C)C2=O` (stereo unspecified), for which the cytotoxicity at 10 µM stood at 6.35%.
